Measured values: ChEMBL document CHEMBL4118021, “Studies of TAK1-centered polypharmacology with novel covalent TAK1 inhibitors” (Bioorg Med Chem, 2017)
Values belong to the molecule of their own block, whether it stands above or below them. Active and inactive are the calls of the source. The rule behind the calls is not given here.

Key:
[1] = target: Tubulin alpha-4A chain (Homo sapiens) (UniProt P68366); test: Binding affinity to TUBA4A in human NCI-H23 cells at 1 uM by mass spectrometry based pull down assay; type: cell-based
[2] = target: T1, 80S Ribosome (Homo sapiens) (UniProt P08865+P42677+P62753+P15880+P23396+P61247+P62701+P22090+P46782+P62081+P62241+P46781+P46783+P62280+P25398+P62277+P62263+P62841+P62244+P62249+P08708+P62269+P39019+P60866+P63220+P62266+P62847+P62851+P62854+P62979+P62857+P62273+P62861+P39023+P36578+P46777+Q02878+P18124+P62424+P62917+P32969+P27635+P62906+P62913+P30050+P26373+P40429+P50914+P61313+P18621+Q07020+Q02543+P84098+P46778+P35268+P62829+P62750+P83731+P61254+P61353+P46776+P46779+P47914+P62888+P62899+P62910+P49207+P42766+P18077+Q9Y3U8+P83881+P61927+P61513+P63173+P62891+P62945+P05388+P05386); test: Binding affinity to RPL23A in human NCI-H358 cells at 1 uM by mass spectrometry based pull down assay; type: cell-based
[3] = target: Poly(rC)-binding protein 2 (Homo sapiens) (UniProt Q15366); test: Binding affinity to PCBP2 in human NCI-H358 cells at 1 uM by mass spectrometry based pull down assay; type: cell-based
[4] = target: 5'-AMP-activated protein kinase catalytic subunit alpha-1 (Homo sapiens) (UniProt Q13131); test: Binding affinity to PRKAA1 in human NCI-H358 cells at 1 uM by mass spectrometry based pull down assay; type: cell-based
[5] = target: ATP-dependent RNA helicase DDX3X (Homo sapiens) (UniProt O00571); test: Binding affinity to DDX3X in human NCI-H358 cells at 1 uM by mass spectrometry based pull down assay; type: cell-based
[6] = target: Clathrin heavy chain 1 (Homo sapiens) (UniProt Q00610); test: Binding affinity to CLTC in human NCI-H23 cells at 1 uM by mass spectrometry based pull down assay; type: cell-based
[7] = target: Glutamate--cysteine ligase regulatory subunit (Homo sapiens) (UniProt P48507); test: Binding affinity to GCLM in human NCI-H23 cells at 1 uM by mass spectrometry based pull down assay; type: cell-based
[8] = target: T1, 80S Ribosome (Homo sapiens); test: Binding affinity to RPL24 in human NCI-H23 cells at 1 uM by mass spectrometry based pull down assay; type: cell-based
[9] = target: Mitogen-activated protein kinase 3 (Homo sapiens) (UniProt P27361); test: Binding affinity to MAPK3 in human NCI-H358 cells at 1 uM by mass spectrometry based pull down assay; type: cell-based
[10] = target: Protein disulfide-isomerase A4 (Homo sapiens) (UniProt P13667); test: Binding affinity to PDIA4 in human NCI-H23 cells at 1 uM by mass spectrometry based pull down assay; type: cell-based
[11] = target: T1, 80S Ribosome (Homo sapiens); test: Binding affinity to RPS25 in human NCI-H23 cells at 1 uM by mass spectrometry based pull down assay; type: cell-based
[12] = target: Plectin (Homo sapiens) (UniProt Q15149); test: Binding affinity to PLEC in human NCI-H23 cells at 1 uM by mass spectrometry based pull down assay; type: cell-based
[13] = target: Glyoxylate reductase/hydroxypyruvate reductase (Homo sapiens) (UniProt Q9UBQ7); test: Binding affinity to GRHPR in human NCI-H23 cells at 1 uM by mass spectrometry based pull down assay; type: cell-based
[14] = target: Ubiquitin-like modifier-activating enzyme 1 (Homo sapiens) (UniProt P22314); test: Binding affinity to UBA1 in human NCI-H358 cells at 1 uM by mass spectrometry based pull down assay; type: cell-based
[15] = target: Small ribosomal subunit protein uS2 (Homo sapiens) (UniProt P08865); test: Binding affinity to RPSA in human NCI-H23 cells at 1 uM by mass spectrometry based pull down assay; type: cell-based
[16] = target: T1, 80S Ribosome (Homo sapiens); test: Binding affinity to RPL31 in human NCI-H23 cells at 1 uM by mass spectrometry based pull down assay; type: cell-based
[17] = target: Ribosomal protein S6 kinase alpha-4 (Homo sapiens) (UniProt O75676); test: Binding affinity to RPS6KA4 in human NCI-H358 cells at 1 uM by mass spectrometry based pull down assay; type: cell-based
[18] = target: Protein disulfide-isomerase A4 (Homo sapiens) (UniProt P13667); test: Binding affinity to PDIA4 in human NCI-H358 cells at 1 uM by mass spectrometry based pull down assay; type: cell-based
[19] = target: T1, 80S Ribosome (Homo sapiens); test: Binding affinity to RPL31 in human NCI-H358 cells at 1 uM by mass spectrometry based pull down assay; type: cell-based
[20] = target: Mitochondrial import inner membrane translocase subunit TIM50 (Homo sapiens) (UniProt Q3ZCQ8); test: Binding affinity to TIMM50 in human NCI-H358 cells at 1 uM by mass spectrometry based pull down assay; type: cell-based
[21] = target: Deoxyribose-phosphate aldolase (Homo sapiens) (UniProt Q9Y315); test: Binding affinity to DERA in human NCI-H23 cells at 1 uM by mass spectrometry based pull down assay; type: cell-based
[22] = target: Glyoxalase domain-containing protein 4 (Homo sapiens) (UniProt Q9HC38); test: Binding affinity to GLOD4 in human NCI-H23 cells at 1 uM by mass spectrometry based pull down assay; type: cell-based
[23] = target: Protein SET (Homo sapiens) (UniProt Q01105); test: Binding affinity to SET in human NCI-H358 cells at 1 uM by mass spectrometry based pull down assay; type: cell-based
[24] = target: Isoleucine--tRNA ligase, cytoplasmic (Homo sapiens) (UniProt P41252); test: Binding affinity to IARS in human NCI-H358 cells at 1 uM by mass spectrometry based pull down assay; type: cell-based
[25] = tested on: NCI-H23; test: Binding affinity to PTGES3L-AARSD1 in human NCI-H23 cells at 1 uM by mass spectrometry based pull down assay; type: cell-based
[26] = target: T1, 80S Ribosome (Homo sapiens); test: Binding affinity to RPL10 in human NCI-H23 cells at 1 uM by mass spectrometry based pull down assay; type: cell-based
[27] = target: Receptor-interacting serine/threonine-protein kinase 4 (Homo sapiens) (UniProt P57078); test: Inhibition of ANKRD3 in human SKCO1 cells at 1 uM after 4 hrs using biotin labeled TWLAIKCSPSLHVDDR probe by mass-spectrometric analysis relative to control; type: cell-based
[28] = target: Dual specificity mitogen-activated protein kinase kinase 1 (Homo sapiens) (UniProt Q02750); test: Inhibition of full length human MEK1 (1 to 393 residues) expressed in mammalian expression system assessed as enzyme activity at 10 uM by KINOMEScan assay relative to control; design: scale not given: the % may be the effect or the level left
Outline: (§1)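 In vitro ATP-site competition binding assay (KinomeScan) across a panel of 456 kinases. Compound was tested at 1 and 10 μM. The read-out is the binding inhibition score relative to control.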

[29] = target: BMP-2-inducible protein kinase (Homo sapiens) (UniProt Q9NSY1); test: Inhibition of human BIKE (34 to 329 residues) expressed in bacterial expression system assessed as enzyme activity at 10 uM by KINOMEScan assay relative to control; design: scale not given: the % may be the effect or the level left; outline: as §1
Sequence of BMP-2-inducible protein kinase (Homo sapiens) (Q9NSY1 whole entry, looked up, the tested form may be a part): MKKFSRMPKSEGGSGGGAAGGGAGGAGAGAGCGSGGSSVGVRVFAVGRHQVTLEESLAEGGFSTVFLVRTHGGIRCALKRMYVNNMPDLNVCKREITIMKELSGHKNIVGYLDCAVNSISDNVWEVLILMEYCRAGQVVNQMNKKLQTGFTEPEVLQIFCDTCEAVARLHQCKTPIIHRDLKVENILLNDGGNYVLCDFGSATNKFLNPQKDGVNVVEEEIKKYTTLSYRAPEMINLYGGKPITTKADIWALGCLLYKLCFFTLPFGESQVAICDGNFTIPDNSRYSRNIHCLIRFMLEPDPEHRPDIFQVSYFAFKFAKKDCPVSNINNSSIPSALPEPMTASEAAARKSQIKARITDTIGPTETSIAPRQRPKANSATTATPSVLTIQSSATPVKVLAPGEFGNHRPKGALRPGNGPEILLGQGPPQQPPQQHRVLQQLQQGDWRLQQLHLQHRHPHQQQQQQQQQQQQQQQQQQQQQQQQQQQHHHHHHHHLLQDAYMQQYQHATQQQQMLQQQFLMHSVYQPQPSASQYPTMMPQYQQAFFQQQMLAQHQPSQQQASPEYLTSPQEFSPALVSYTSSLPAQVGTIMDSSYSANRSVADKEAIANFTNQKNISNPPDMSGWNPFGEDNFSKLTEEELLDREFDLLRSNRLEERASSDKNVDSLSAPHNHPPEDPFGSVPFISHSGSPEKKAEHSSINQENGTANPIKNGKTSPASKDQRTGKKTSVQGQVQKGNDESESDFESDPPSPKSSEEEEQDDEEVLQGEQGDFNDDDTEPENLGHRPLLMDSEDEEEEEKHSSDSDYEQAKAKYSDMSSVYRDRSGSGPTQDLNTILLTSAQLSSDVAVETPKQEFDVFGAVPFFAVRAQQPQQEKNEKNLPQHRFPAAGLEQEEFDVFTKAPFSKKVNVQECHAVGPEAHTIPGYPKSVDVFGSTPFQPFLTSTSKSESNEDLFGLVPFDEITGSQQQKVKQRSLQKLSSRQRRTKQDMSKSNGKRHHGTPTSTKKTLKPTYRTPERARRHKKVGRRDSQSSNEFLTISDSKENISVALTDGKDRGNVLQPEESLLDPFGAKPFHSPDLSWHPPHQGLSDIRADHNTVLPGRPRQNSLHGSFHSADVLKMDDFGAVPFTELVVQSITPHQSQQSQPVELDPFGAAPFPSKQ

Sequence of Protein disulfide-isomerase A4 (Homo sapiens) (P13667 whole entry): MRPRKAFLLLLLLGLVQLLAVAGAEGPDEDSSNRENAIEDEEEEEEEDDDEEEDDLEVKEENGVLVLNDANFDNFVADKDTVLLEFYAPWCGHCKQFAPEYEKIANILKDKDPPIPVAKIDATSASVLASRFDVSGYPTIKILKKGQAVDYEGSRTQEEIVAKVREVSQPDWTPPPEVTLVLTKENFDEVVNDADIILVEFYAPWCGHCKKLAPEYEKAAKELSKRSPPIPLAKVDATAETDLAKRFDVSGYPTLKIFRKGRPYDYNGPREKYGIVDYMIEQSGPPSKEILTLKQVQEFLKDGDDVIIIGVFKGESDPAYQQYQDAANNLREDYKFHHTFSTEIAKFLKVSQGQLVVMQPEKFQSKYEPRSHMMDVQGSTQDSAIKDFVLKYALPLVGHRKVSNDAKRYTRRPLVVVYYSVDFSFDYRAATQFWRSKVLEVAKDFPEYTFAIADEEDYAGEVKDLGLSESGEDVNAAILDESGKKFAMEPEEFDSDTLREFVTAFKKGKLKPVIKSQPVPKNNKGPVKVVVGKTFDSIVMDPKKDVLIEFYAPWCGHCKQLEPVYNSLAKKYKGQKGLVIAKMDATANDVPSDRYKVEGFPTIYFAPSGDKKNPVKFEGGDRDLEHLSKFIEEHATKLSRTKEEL
Sequence of Glyoxylate reductase/hydroxypyruvate reductase (Homo sapiens) (Q9UBQ7 whole entry): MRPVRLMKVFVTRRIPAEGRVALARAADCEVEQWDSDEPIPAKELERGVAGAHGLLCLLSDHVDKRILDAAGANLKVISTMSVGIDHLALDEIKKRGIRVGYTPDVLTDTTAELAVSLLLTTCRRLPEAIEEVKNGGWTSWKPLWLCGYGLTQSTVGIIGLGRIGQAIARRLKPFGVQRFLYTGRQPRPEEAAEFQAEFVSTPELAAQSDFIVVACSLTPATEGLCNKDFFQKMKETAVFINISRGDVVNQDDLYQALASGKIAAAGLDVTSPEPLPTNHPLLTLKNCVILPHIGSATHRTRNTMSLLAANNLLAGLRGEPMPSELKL
Sequence of Poly(rC)-binding protein 2 (Homo sapiens) (Q15366 whole entry): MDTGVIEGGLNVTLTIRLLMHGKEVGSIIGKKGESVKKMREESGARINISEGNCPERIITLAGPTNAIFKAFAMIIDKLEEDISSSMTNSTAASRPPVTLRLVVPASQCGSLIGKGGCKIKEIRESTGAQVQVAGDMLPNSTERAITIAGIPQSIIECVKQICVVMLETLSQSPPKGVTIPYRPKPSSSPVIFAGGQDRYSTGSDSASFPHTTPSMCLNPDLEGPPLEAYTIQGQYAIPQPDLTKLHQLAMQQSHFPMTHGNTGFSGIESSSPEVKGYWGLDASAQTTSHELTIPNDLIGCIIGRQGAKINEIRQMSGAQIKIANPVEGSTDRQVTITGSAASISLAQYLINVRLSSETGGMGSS
Sequence of Glutamate--cysteine ligase regulatory subunit (Homo sapiens) (P48507 whole entry): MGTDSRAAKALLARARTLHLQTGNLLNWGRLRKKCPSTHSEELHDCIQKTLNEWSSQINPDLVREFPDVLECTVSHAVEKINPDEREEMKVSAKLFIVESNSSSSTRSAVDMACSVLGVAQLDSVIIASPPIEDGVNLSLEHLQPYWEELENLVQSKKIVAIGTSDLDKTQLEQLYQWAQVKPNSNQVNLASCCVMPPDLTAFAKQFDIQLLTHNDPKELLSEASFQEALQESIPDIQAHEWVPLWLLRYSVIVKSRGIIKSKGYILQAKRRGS
Sequence of Protein SET (Homo sapiens) (Q01105 whole entry): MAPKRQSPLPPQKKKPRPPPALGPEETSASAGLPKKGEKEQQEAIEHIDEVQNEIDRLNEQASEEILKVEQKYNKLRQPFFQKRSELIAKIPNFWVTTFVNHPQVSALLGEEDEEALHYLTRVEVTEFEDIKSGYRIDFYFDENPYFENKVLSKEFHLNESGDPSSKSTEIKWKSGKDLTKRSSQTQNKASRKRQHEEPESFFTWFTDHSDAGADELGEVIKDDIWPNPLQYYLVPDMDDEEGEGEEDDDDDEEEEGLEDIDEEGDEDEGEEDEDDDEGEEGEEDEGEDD
Sequence of ATP-dependent RNA helicase DDX3X (Homo sapiens) (O00571 2-662 limits assumed): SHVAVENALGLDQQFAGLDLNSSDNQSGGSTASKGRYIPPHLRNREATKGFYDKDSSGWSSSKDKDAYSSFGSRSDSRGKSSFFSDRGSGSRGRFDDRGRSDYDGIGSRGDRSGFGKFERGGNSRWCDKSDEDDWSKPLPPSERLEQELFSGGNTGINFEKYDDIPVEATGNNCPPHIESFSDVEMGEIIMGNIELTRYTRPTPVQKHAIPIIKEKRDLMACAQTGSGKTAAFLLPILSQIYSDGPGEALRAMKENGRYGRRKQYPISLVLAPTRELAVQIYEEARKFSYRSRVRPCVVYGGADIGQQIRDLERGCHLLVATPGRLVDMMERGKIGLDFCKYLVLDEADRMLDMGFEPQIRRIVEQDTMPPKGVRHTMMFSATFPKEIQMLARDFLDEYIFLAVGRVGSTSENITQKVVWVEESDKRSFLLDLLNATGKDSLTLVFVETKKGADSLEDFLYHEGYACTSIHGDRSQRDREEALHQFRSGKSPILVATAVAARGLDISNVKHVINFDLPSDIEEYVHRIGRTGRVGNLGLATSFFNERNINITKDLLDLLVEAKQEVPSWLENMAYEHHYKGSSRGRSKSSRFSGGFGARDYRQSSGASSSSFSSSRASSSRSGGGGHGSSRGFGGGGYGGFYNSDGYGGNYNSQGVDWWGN
Sequence of Deoxyribose-phosphate aldolase (Homo sapiens) (Q9Y315 whole entry, the tested form may be a part): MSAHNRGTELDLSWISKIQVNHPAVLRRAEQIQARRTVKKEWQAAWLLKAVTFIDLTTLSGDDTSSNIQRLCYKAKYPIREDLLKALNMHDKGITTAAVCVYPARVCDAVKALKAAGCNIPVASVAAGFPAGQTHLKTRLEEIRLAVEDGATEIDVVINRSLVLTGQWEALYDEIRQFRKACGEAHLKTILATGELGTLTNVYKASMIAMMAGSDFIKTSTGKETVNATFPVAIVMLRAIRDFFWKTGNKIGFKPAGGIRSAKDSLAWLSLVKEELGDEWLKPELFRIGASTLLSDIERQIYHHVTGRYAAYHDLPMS
Sequence of Mitochondrial import inner membrane translocase subunit TIM50 (Homo sapiens) (Q3ZCQ8 whole entry): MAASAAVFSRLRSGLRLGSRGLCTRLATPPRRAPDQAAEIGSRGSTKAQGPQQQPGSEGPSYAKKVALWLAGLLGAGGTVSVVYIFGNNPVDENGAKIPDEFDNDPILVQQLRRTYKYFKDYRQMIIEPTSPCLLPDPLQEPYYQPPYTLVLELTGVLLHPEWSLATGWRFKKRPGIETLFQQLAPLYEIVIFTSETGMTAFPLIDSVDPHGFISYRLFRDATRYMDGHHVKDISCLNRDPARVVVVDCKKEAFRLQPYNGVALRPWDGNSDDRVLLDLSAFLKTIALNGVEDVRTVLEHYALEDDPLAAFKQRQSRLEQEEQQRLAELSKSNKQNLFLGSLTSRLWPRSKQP
Sequence of Glyoxalase domain-containing protein 4 (Homo sapiens) (Q9HC38 whole entry, the tested form may be a part): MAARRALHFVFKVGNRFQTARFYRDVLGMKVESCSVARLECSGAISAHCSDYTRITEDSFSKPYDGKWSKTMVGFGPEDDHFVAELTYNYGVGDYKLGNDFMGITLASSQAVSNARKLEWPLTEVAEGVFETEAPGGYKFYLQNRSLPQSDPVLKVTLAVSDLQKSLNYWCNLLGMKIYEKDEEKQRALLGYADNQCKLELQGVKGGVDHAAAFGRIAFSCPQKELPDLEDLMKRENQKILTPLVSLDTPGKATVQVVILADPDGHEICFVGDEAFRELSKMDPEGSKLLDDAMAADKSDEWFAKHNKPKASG

Activity [1]: Active | Activity [2]: Active | Activity [3]: Active | Activity [4]: Active | Activity [5]: Active | Activity [6]: Active | Activity [7]: Active | Activity [8]: Active | Activity [9]: Active | Activity [10]: Active | Activity [11]: Active | Activity [12]: Active | Activity [13]: Active | Activity [14]: Active | Activity [15]: Active | Activity [16]: Active | Activity [17]: Active | Activity [18]: Active | Activity [19]: Active | Activity [20]: Active | Activity [21]: Active | Activity [22]: Active | Activity [23]: Active | Activity [24]: Active | Activity [26]: Active
Structure (SMILES): C=CC(=O)Nc1ccccc1Nc1nc(Nc2ccc(N3CCN(CCOCCOCCOCCNC(=O)CCCC[C@@H]4SC[C@@H]5NC(=O)N[C@@H]54)CC3)cc2)ncc1Cl
Activity [25]: Active

Structure (SMILES): C=CC(=O)Nc1ccccc1Nc1nc(Nc2ccc(N3CCN(C)CC3)cc2)ncc1Cl
inhibition [27]: -0.1%

Structure (SMILES): COc1cc(O)c2c(c1)/C=C/C[C@H](O)[C@H](O)C(=O)/C=C\C[C@H](C)OC2=O
Activity [28]: 0.05% | Activity [29]: 3.8%
